According to ChEMBL document CHEMBL4038305, “Benzoxaborole Antimalarial Agents. Part 5. Lead Optimization of Novel Amide Pyrazinyloxy Benzoxaboroles and Identification of a Preclinical Candidate” (J Med Chem, 2017):

What was measured:
[1] = test system: Plasmodium berghei; experiment: Antimalarial activity against Plasmodium berghei infected in Swiss Webster mouse assessed as mouse survival rate at 100 mg/kg administered once daily via oral gavage for 4 consecutive days beginning 1 hr after infection measured on day 10 post infection relative to control; format: functional
How it was run: (§1)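 Mice given an intraperitoneal injection of P. berghei-infected erythrocytes taken from a previously infected animal. Oral dosing once daily for 4 consecutive days, starting 1 h after infection. Vehicle: polyethylene glycol 300/propylene glycol/water (weight ratio 55/25/20). Percent survival recorded daily from day 4 to day 20. Chloroquine 30 mg/kg and vehicle-only groups served as controls.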

[2] = test system: Plasmodium falciparum; experiment: Antimalarial activity against chloroquine-sensitive Plasmodium falciparum 3D7 infected in human erythrocytes assessed as reduction in [3H]-hypoxanthine incorporation preincubated for 24 hrs followed by [3H]-hypoxanthine addition measured after 24 hrs by scintillation counting method; format: functional, cell-based
How it was run: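 P. falciparum 3D7 cultures were exposed to the compound for 48 h, with atovaquone as the reference control. IC50 was taken from three replicates.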

[3] = Terminal half life in CD1 mouse at 5 mg/kg, po via gavage by HPLC/MS analysis; format: ADME, organism-based; details: in vivo, read-out: beta t1/2 (converted)
How it was run: (§2)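 Female CD-1 mice, male SD rats or beagle dogs given 5 mg/kg by iv injection or oral gavage. Formulation was PEG300/propylene glycol/water 55/25/20, pH 6. Blood samples analysed by HPLC–MS/MS; parameters include AUC0-inf extrapolated to infinity and terminal half-life.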

[4] = test system: Plasmodium berghei; experiment: Antimalarial activity against Plasmodium berghei infected in Swiss Webster mouse assessed as mouse survival rate at 3.7 mg/kg administered once daily via oral gavage for 4 consecutive days beginning 1 hr after infection measured on day 5 post infection relative to control; format: functional
How it was run: (§3)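 P. berghei-infected erythrocytes taken from a previously infected mouse were injected intraperitoneally. Oral dosing, once daily for 4 consecutive days, began 1 h after infection, in polyethylene glycol 300/propylene glycol/water (55/25/20 by weight). Chloroquine at 30 mg/kg was the positive control, with a vehicle-only group. Percent survival was recorded daily from day 4 to day 20.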

[5] = test system: Plasmodium berghei; experiment: Antimalarial activity against Plasmodium berghei infected in Swiss Webster mouse assessed as mouse survival rate at 11 mg/kg administered once daily via oral gavage for 4 consecutive days beginning 1 hr after infection measured on day 7 post infection relative to control; format: functional; how it was run: as §3
[6] = test system: Plasmodium berghei; experiment: Antimalarial activity against Plasmodium berghei infected in Swiss Webster mouse assessed as mouse survival rate at 11 mg/kg administered once daily via oral gavage for 4 consecutive days beginning 1 hr after infection measured on day 5 post infection relative to control; format: functional; how it was run: as §3
[7] = test system: Plasmodium berghei; experiment: Antimalarial activity against Plasmodium berghei infected in Swiss Webster mouse assessed as mouse survival rate at 0.4 mg/kg administered once daily via oral gavage for 4 consecutive days beginning 1 hr after infection measured on day 7 post infection relative to control; format: functional; how it was run: as §1
[8] = test system: Plasmodium falciparum; experiment: Antimalarial activity against chloroquine-resistant Plasmodium falciparum W2 infected in human erythrocytes after 48 hrs by YOYO-1 dye based flow cytometric analysis; format: functional, cell-based; details: W2, 48 h
How it was run: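 P. falciparum W2 cultures were exposed to the compound for 48 h, with artemisinin and chloroquine as reference controls. IC50 was taken from two independent replicates.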

[9] = test system: Plasmodium berghei; experiment: Antimalarial activity against Plasmodium berghei infected in Swiss Webster mouse assessed as mouse survival rate at 33 mg/kg administered once daily via oral gavage for 4 consecutive days beginning 1 hr after infection measured on day 11 post infection relative to control; format: functional; how it was run: as §3
[10] = test system: Plasmodium berghei; experiment: Antimalarial activity against Plasmodium berghei infected in Swiss Webster mouse assessed as mouse survival rate at 1.2 mg/kg administered once daily via oral gavage for 4 consecutive days beginning 1 hr after infection measured on day 7 post infection relative to control; format: functional; how it was run: as §1
[11] = test system: Plasmodium berghei; experiment: Antimalarial activity against Plasmodium berghei infected in Swiss Webster mouse assessed as mouse survival rate at 0.4 mg/kg administered once daily via oral gavage for 4 consecutive days beginning 1 hr after infection measured on day 4 post infection relative to control; format: functional; how it was run: as §1
[12] = test system: Plasmodium berghei; experiment: Antimalarial activity against Plasmodium berghei infected in Swiss Webster mouse assessed as mouse survival rate at 1.2 mg/kg administered once daily via oral gavage for 4 consecutive days beginning 1 hr after infection measured on day 5 post infection relative to control; format: functional; how it was run: as §1
[13] = test system: Plasmodium berghei; experiment: Antimalarial activity against Plasmodium berghei infected in Swiss Webster mouse assessed as mouse survival rate at 0.4 mg/kg administered once daily via oral gavage for 4 consecutive days beginning 1 hr after infection measured on day 6 post infection relative to control; format: functional; how it was run: as §1
[14] = Terminal half life in CD1 mouse at 5 mg/kg, iv by HPLC/MS analysis; format: ADME, organism-based; details: in vivo, read-out: beta t1/2 (converted); how it was run: as §2
[15] = test system: Plasmodium berghei; experiment: Antimalarial activity against Plasmodium berghei infected in Swiss Webster mouse assessed as mouse survival rate at 100 mg/kg administered once daily via oral gavage for 4 consecutive days beginning 1 hr after infection measured on day 4 post infection relative to control; format: functional; how it was run: as §1
[16] = test system: Plasmodium berghei; experiment: Antimalarial activity against Plasmodium berghei infected in Swiss Webster mouse assessed as mouse survival rate at 0.4 mg/kg administered once daily via oral gavage for 4 consecutive days beginning 1 hr after infection measured on day 5 post infection relative to control; format: functional; how it was run: as §1
[17] = test system: Plasmodium berghei; experiment: Antimalarial activity against Plasmodium berghei infected in Swiss Webster mouse assessed as mouse survival rate at 100 mg/kg administered once daily via oral gavage for 4 consecutive days beginning 1 hr after infection measured on day 8 post infection relative to control; format: functional; how it was run: as §1
[18] = test system: Plasmodium berghei; experiment: Antimalarial activity against Plasmodium berghei infected in Swiss Webster mouse assessed as mouse survival rate at 100 mg/kg administered once daily via oral gavage for 4 consecutive days beginning 1 hr after infection measured on day 9 post infection relative to control; format: functional; how it was run: as §1
[19] = test system: Plasmodium berghei; experiment: Antimalarial activity against Plasmodium berghei infected in Swiss Webster mouse assessed as mouse survival rate at 0.1 mg/kg administered once daily via oral gavage for 4 consecutive days beginning 1 hr after infection measured on day 7 post infection relative to control; format: functional; how it was run: as §1
[20] = test system: Plasmodium berghei; experiment: Antimalarial activity against Plasmodium berghei infected in Swiss Webster mouse assessed as mouse survival rate at 100 mg/kg administered once daily via oral gavage for 4 consecutive days beginning 1 hr after infection measured on day 12 post infection relative to control; format: functional; how it was run: as §1
[21] = test system: Plasmodium berghei; experiment: Antimalarial activity against Plasmodium berghei infected in Swiss Webster mouse assessed as mouse survival rate at 33 mg/kg administered once daily via oral gavage for 4 consecutive days beginning 1 hr after infection measured on day 13 post infection relative to control; format: functional; how it was run: as §3
[22] = Metabolic stability in human hepatocytes at 22 uM after 44 hrs; format: ADME, cell-based, Hepatocyte
[23] = test system: Plasmodium berghei; experiment: Antimalarial activity against Plasmodium berghei infected in Swiss Webster mouse assessed as mouse survival rate at 100 mg/kg administered once daily via oral gavage for 4 consecutive days beginning 1 hr after infection measured on day 13 post infection relative to control; format: functional; how it was run: as §1
[24] = test system: Plasmodium berghei; experiment: Antimalarial activity against Plasmodium berghei infected in Swiss Webster mouse assessed as mouse survival rate at 0.1 mg/kg administered once daily via oral gavage for 4 consecutive days beginning 1 hr after infection measured on day 6 post infection relative to control; format: functional; how it was run: as §1
[25] = test system: Plasmodium berghei; experiment: Antimalarial activity against Plasmodium berghei infected in Swiss Webster mouse assessed as mouse survival rate at 200 mg/kg administered once daily via oral gavage for 4 consecutive days beginning 1 hr after infection measured on day 8 post infection relative to control; format: functional; how it was run: as §3
[26] = test system: Plasmodium berghei; experiment: Antimalarial activity against Plasmodium berghei infected in Swiss Webster mouse assessed as mouse survival rate at 11 mg/kg administered once daily via oral gavage for 4 consecutive days beginning 1 hr after infection measured on day 9 post infection relative to control; format: functional; how it was run: as §3

| Compound | survival at 100 mg/kg [1] [%] | IC50 [2] [nM] | half-life [3] [h] | survival at 3.7 mg/kg [4] [%] | survival at 11 mg/kg [5] [%] | survival at 11 mg/kg [6] [%] | survival at 0.4 mg/kg [7] [%] | IC50 [8] [nM] | survival at 33 mg/kg [9] [%] | survival at 1.2 mg/kg [10] [%] | survival at 0.4 mg/kg [11] [%] | survival at 1.2 mg/kg [12] [%] | survival at 0.4 mg/kg [13] [%] | half-life [14] [h] | survival at 100 mg/kg [15] [%] | survival at 0.4 mg/kg [16] [%] | survival at 100 mg/kg [17] [%] | survival at 100 mg/kg [18] [%] | survival at 100 mg/kg [20] [%] | survival at 100 mg/kg [23] [%] | further results |
| --- | --- | --- | --- | --- | --- | --- | --- | --- | --- | --- | --- | --- | --- | --- | --- | --- | --- | --- | --- | --- | --- |
| Cc1c(Oc2cnc(C(=O)N[C@@H](CO)CC(F)(F)F)cn2)ccc2c1B(O)OC2 | 100 | 149 | 3 | 100 | 0 | 100 | 0 | 82.2 | 0 | 0 | 100 | 100 | 100 | 3 | 100 | 100 | 100 | 100 |  |  |  |
| Cc1c(Oc2cnc(C(=O)N3CC(O)(C4CC4)C3)cn2)ccc2c1B(O)OC2 | 100 | 134 |  | 100 | 0 | 100 | 0 | 51.7 | 40 | 0 | 100 | 100 | 100 |  | 100 | 100 | 100 | 100 | 100 | 100 | survival at 0.1 mg/kg [19]: 0%; survival at 33 mg/kg [21]: 40%; Stability [22]: Stable; survival at 0.1 mg/kg [24]: 100% |
| Cc1c(Oc2cnc(C(=O)N3CC(O)(C(C)C)C3)cn2)ccc2c1B(O)OC2 | 100 | 57 |  | 100 | 60 | 100 | 0 | 40.7 | 100 |  | 100 |  | 100 |  | 100 | 100 | 100 | 100 | 100 | 100 | survival at 0.1 mg/kg [19]: 0%; survival at 33 mg/kg [21]: 100%; Stability [22]: Stable; survival at 200 mg/kg [25]: 100%; survival at 11 mg/kg [26]: 60%; survival at 0.1 mg/kg [24]: 100% |
| Cc1c(Oc2cnc(C(=O)NC(C)CO)cn2)ccc2c1B(O)OC2 (centres undefined) | 40 | 994 | 2.7 |  | 40 | 40 |  | 342 |  |  |  |  |  | 3.1 | 100 |  | 100 | 80 | 0 |  |  |
| CCC[C@H](CO)NC(=O)c1cnc(Oc2ccc3c(c2C)B(O)OC3)cn1 | 100 | 201 | 4.5 | 100 | 0 | 100 |  | 161 |  | 0 |  | 100 |  | 4.2 | 100 |  | 100 | 100 | 20 | 20 | survival at 200 mg/kg [25]: 100% |
